Results published in ChEMBL document CHEMBL1143117, “Synthesis and SAR of 2-aryloxy-4-alkoxy-pyridines as potent orally active corticotropin-releasing factor 1 receptor antagonists” (J Med Chem, 2008).
Values after ≈ are worked out from the molar mass of the structure shown. Blank lines part the entries; values can stand above or below the compound they belong to.

How the values were obtained:
[1] = molecular target: T1, Corticotropin-releasing factor receptor 1 (Rattus norvegicus, UniProt P35353); experiment: Displacement of [125]oCRF from rat cortex CRF1 receptor
T1 sequence (P35353 whole entry): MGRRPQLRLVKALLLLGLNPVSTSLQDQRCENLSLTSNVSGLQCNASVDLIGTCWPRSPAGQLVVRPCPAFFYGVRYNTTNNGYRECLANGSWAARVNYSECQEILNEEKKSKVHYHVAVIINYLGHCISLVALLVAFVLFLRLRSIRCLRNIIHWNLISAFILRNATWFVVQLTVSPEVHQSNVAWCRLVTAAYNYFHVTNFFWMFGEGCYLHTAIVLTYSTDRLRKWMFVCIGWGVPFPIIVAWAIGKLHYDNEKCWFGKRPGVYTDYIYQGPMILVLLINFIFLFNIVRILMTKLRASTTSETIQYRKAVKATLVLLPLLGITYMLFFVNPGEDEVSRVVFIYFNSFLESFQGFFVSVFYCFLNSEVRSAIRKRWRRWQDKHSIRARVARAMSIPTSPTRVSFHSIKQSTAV
How it was run: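 Rat cortex binding used ¹²⁵I-ovine-CRF as radioligand. pIC50 ± SEM and IC50 are geometric means of at least three experimental runs.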

Rattus norvegicus [2] = experiment: Ex vivo displacement of [125]oCRF from CRF1 receptor in rat pituitary at 3.2 mg/kg, sc; assay type: functional; details: route subcutaneous
How it was run: (§1)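 Rats received 3.2 mg/kg p.o. or s.c. per line, and cortex and pituitary binding of ¹²⁵I-oCRF was measured 1 h later by one of two methods. Homogenate method: 25 mg wet tissue/mL in PIPES pH 7.0 buffer, 40 pM ligand, 2 h at room temperature, centrifuged, filtered, scintillation counted. Autoradiographic method: male Sprague-Dawley rats (N = 4), 16 µm sections, 60 pM ligand, 1 h at room temperature. Nonspecific binding was set with 1 µM rat/human CRF. Percent inhibition is mean ± SD.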

Rattus norvegicus [3] = experiment: Ex vivo displacement of [125]oCRF from CRF1 receptor in rat cortex at 3.2 mg/kg, sc; assay type: functional; details: route subcutaneous; how it was run: as §1
[4] = Dissociation constant, pKa of the compound; assay type: physicochemical
How it was run: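 UV spectrophotometric pKa determination, with the value extrapolated to 0% organic solvent.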

[5] = Solubility at pH 7; assay type: physicochemical; details: buffer
Rattus norvegicus [6] = experiment: Ex vivo displacement of [125]oCRF from CRF1 receptor in rat cortex at 3.2 mg/kg, po; assay type: functional; how it was run: as §1
[7] = molecular target: T1, Corticotropin-releasing factor receptor 1; experiment: Antagonist activity at rat cortex CRF1 receptor assessed as inhibition of CRF-stimulated adenylate cyclase activity; assay type: functional, tissue-based
[8] = Solubility of the compound; assay type: physicochemical
How it was run: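 Kinetic water solubility was measured in an in-house high-throughput assay.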

Rattus norvegicus [9] = experiment: Ex vivo displacement of [125]oCRF from CRF1 receptor in rat pituitary at 3.2 mg/kg, po; assay type: functional; how it was run: as §1
[10] = molecular target: T2, Corticotropin-releasing factor receptor 1 (Homo sapiens, UniProt P34998); experiment: Antagonist activity at human CRF1 receptor endogenously expressed in human IMR32 cells; assay type: functional, cell-based, IMR-32
T2 sequence (P34998 whole entry): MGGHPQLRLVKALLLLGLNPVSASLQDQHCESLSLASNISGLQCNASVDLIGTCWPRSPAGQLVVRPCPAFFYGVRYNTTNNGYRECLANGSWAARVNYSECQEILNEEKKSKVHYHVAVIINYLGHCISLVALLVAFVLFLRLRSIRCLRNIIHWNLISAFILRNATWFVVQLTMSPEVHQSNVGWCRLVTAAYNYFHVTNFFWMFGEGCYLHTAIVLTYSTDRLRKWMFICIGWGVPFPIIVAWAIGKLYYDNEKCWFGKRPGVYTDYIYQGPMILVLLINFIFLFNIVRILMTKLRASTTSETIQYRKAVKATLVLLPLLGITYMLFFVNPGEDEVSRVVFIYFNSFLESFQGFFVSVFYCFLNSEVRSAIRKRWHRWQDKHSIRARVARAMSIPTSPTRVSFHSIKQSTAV

[11] = molecular target: Corticotropin-releasing factor receptor 1 (Rattus norvegicus) (UniProt P35353); experiment: Inhibition of CRF1 receptor
[12] = Solubility at pH 2; assay type: physicochemical; details: buffer
Rattus norvegicus [13] = experiment: Attenuation of HPA axis activation in po dosed rat assessed as blockade of oCRF-induced elevation of plasma ACTH; assay type: functional
How it was run: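 Rats were dosed orally, then challenged with exogenous oCRF at 4 µg/kg i.v., and plasma ACTH was measured. The MED was judged against CRF alone by one-way ANOVA with Dunnett's post hoc test (N = 12). ID50 (p.o.) was calculated with a confidence interval.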

SMILES: CCC(C)Oc1cc(C)nc(Oc2c(C)cc(C)cc2C)c1C (stereo unspecified)
- IC50 [1]: 28 nM
- inhibition in vivo at 3.2 mg/kg (Rattus norvegicus [2]): 42%
- inhibition in vivo at 3.2 mg/kg (Rattus norvegicus [3]): 74%

SMILES: CCC(CC)Oc1cc(C)nc(Oc2c(C)cc(C)cc2C)c1N
- IC50 [1]: 12 nM
- inhibition in vivo at 3.2 mg/kg (Rattus norvegicus [2]): 51%
- inhibition in vivo at 3.2 mg/kg (Rattus norvegicus [3]): 78%

SMILES: CCC(CC)Oc1cc(C)nc(Oc2c(C)cc(C)cc2C)c1
- IC50 [1]: 150 nM

SMILES: CCC(CC)Oc1cc(C)nc(Oc2c(C)cc(C)cc2C)c1C(=O)O
- IC50 [1]: > 10000 nM

SMILES: CCC(CC)Oc1cc(C)nc(Oc2c(C)cc(C)cc2C)c1Br
- IC50 [1]: 9.8 nM

SMILES: CCc1c(OC(CC)CC)cc(C)nc1Oc1c(C)cc(C)cc1C
- IC50 [1]: 9.1 nM
- inhibition in vivo at 3.2 mg/kg (Rattus norvegicus [2]): 66%
- inhibition in vivo at 3.2 mg/kg (Rattus norvegicus [3]): 57%

SMILES: CCC(CC)Oc1cc(C)nc(Oc2c(C)cc(C)cc2C)c1N(C)C
- IC50 [1]: 25 nM

SMILES: CCC(CC)Oc1c(C)c(C)nc(Oc2c(C)cc(C)cc2C)c1C
- IC50 [1]: 180 nM

SMILES: CCC(CC)Oc1cc(C)nc(Oc2c(C)cc(C(C)(C)O)cc2C)c1C
- IC50 [1]: 40 nM

SMILES: CCC(CC)Oc1cc(C)nc(Oc2c(C)cc(C)nc2C)c1C
- pKa [4]: 4.97
- IC50 [1]: 10 nM
- solubility [8]: 10 µg/mL (≈ 30.4 µM)
- inhibition in vivo at 3.2 mg/kg (Rattus norvegicus [2]): 6%
- inhibition in vivo at 3.2 mg/kg (Rattus norvegicus [3]): 70%

SMILES: Cc1cc(C)c(Oc2nc(C)cc(OC3CCOC3)c2C)c(C)c1 (stereo unspecified)
- IC50 [1]: 100 nM

SMILES: CCC(CC)Oc1cc(C)nc(Oc2c(C)cccc2C)c1C
- IC50 [1]: 110 nM

SMILES: CCc1cc(OC(CC)CC)c(C)c(Oc2c(C)cc(C)cc2C)n1
- IC50 [1]: 86 nM

SMILES: CCc1c(C)nc(Oc2c(C)cc(C)cc2C)c(C)c1OC(CC)CC
- IC50 [1]: > 10000 nM

SMILES: CCOc1cc(C)c(Oc2nc(C)cc(OC(CC)CC)c2C)c(C)c1
- inhibition in vivo at 3.2 mg/kg (Rattus norvegicus [6]): 43%
- IC50 [1]: 20 nM
- inhibition in vivo at 3.2 mg/kg (Rattus norvegicus [9]): 33%

SMILES: CCC(CC)Oc1nc(C)cc(Oc2c(C)cc(C)cc2C)c1C
- IC50 [11]: 3400 nM

SMILES: CCC(CC)Oc1cc(C)nc(Oc2c(C)cc(OC(C)C)cc2C)c1C
- IC50 [1]: 110 nM

SMILES: CCC(CC)Oc1cc(C)nc(Oc2c(C)cc(C)cc2C)c1C(=O)OC
- IC50 [1]: 470 nM

SMILES: CCC(CC)Oc1cc(C)nc(Oc2c(C)cc(C)cc2C)c1[N+](=O)[O-]
- IC50 [1]: 15 nM
- inhibition in vivo at 3.2 mg/kg (Rattus norvegicus [2]): 35%
- inhibition in vivo at 3.2 mg/kg (Rattus norvegicus [3]): 59%

SMILES: CCC(COC)Oc1cc(C)nc(Oc2c(C)cc(C)cc2C)c1C (stereo unspecified)
- IC50 [1]: 11 nM
- inhibition in vivo at 3.2 mg/kg (Rattus norvegicus [2]): 49%
- inhibition in vivo at 3.2 mg/kg (Rattus norvegicus [3]): 75%

SMILES: CCCc1cc(C)c(Oc2nc(C)cc(OC(CC)CC)c2C)c(C)c1
- IC50 [1]: 9.8 nM
- inhibition in vivo at 3.2 mg/kg (Rattus norvegicus [2]): 34%
- inhibition in vivo at 3.2 mg/kg (Rattus norvegicus [3]): 42%

SMILES: CCC(CC)Oc1cc(C)nc(Oc2c(C)cc(COC)cc2C)c1C
- inhibition in vivo at 3.2 mg/kg (Rattus norvegicus [6]): 57%
- IC50 [1]: 3.2 nM
- inhibition in vivo at 3.2 mg/kg (Rattus norvegicus [9]): 12%

SMILES: C/C=C(\CC)Oc1cc(C)nc(Oc2c(C)cc(C)cc2C)c1C (mixture of isomers)
- IC50 [1]: 16 nM
- inhibition in vivo at 3.2 mg/kg (Rattus norvegicus [2]): 55%
- inhibition in vivo at 3.2 mg/kg (Rattus norvegicus [3]): 75%

More lines, main results first:

- IC50 [1]: 40 nM
SMILES: CCC(CC)Oc1cc(C)nc(Oc2c(C)cc(C=O)cc2C)c1C

- pKa [4]: 3.5
- solubility [5]: 0.2 µg/mL (≈ 0.611 µM)
- IC50 [1]: 6.8 nM
- Ki [7]: 7.6 nM
- solubility [8]: < 1 µg/mL
- Ki [10]: 8.5 nM
- IC50 [11]: 6.8 nM
- solubility [12]: 3 µg/mL (≈ 9.16 µM)
SMILES: CCC(CC)Oc1cc(C)nc(Oc2c(C)cc(C)cc2C)c1C
- inhibition in vivo at 3.2 mg/kg (Rattus norvegicus [6]): 75%
- inhibition in vivo at 3.2 mg/kg (Rattus norvegicus [9]): 72%
- ED50 (Rattus norvegicus [13]; read-out: ID50 (the source's name)): 35 mg/kg
- minimal effective dose (Rattus norvegicus [13]; read-out: MED): 10 mg/kg

- IC50 [1]: 2 nM
SMILES: CCC(CC)Oc1cc(C)nc(Oc2c(C)cc(OC)cc2C)c1C
- inhibition in vivo at 3.2 mg/kg (Rattus norvegicus [6]): 75%
- inhibition in vivo at 3.2 mg/kg (Rattus norvegicus [9]): 55%

- IC50 [1]: 2.6 nM
SMILES: CCC(CC)Oc1cc(C)nc(Oc2c(C)cc(Br)cc2C)c1C
- inhibition in vivo at 3.2 mg/kg (Rattus norvegicus [6]): 47%
- inhibition in vivo at 3.2 mg/kg (Rattus norvegicus [9]): 84%

- IC50 [1]: 5.5 nM
SMILES: CCC(CC)Oc1cc(C)nc(Oc2c(C)cc(Cl)cc2C)c1C
- inhibition in vivo at 3.2 mg/kg (Rattus norvegicus [6]): 66%
- inhibition in vivo at 3.2 mg/kg (Rattus norvegicus [9]): 76%

- IC50 [1]: 1400 nM
SMILES: CCC(CC)Oc1cc(C)nc(Oc2c(C)cc(O)cc2C)c1C

- IC50 [1]: 11 nM
SMILES: CCc1cc(C)c(Oc2nc(C)cc(OC(CC)CC)c2C)c(C)c1
- inhibition in vivo at 3.2 mg/kg (Rattus norvegicus [2]): 56%
- inhibition in vivo at 3.2 mg/kg (Rattus norvegicus [3]): 55%

- IC50 [1]: 61 nM
SMILES: CCC(CC)Oc1cc(C)nc(Oc2c(C)cc(CO)cc2C)c1C
- inhibition in vivo at 3.2 mg/kg (Rattus norvegicus [6]): 42%
- inhibition in vivo at 3.2 mg/kg (Rattus norvegicus [9]): -20%

- IC50 [1]: 18 nM
SMILES: CCC(CC)Oc1cc(C)nc(Oc2c(C)cc(C(N)=O)cc2C)c1C
- inhibition in vivo at 3.2 mg/kg (Rattus norvegicus [6]): 33%
- inhibition in vivo at 3.2 mg/kg (Rattus norvegicus [9]): 15%

- IC50 [1]: 12 nM
SMILES: CCC(CC)Oc1cc(C)nc(Oc2c(C)cc(I)cc2C)c1C
- inhibition in vivo at 3.2 mg/kg (Rattus norvegicus [2]): 72%
- inhibition in vivo at 3.2 mg/kg (Rattus norvegicus [3]): 27%

- IC50 [1]: 32 nM
SMILES: CCC(CC)Oc1cc(C)nc(Oc2c(C)cc(F)cc2C)c1C
